Experimental data from ChEMBL document CHEMBL1156339, “A virtual screening hit reveals new possibilities for developing group III metabotropic glutamate receptor agonists” (J Med Chem, 2010).
Calls of active or inactive are those of the source. The calls are words filed in the database; no cut-off is given here.

Assays:
[1] = target: Metabotropic glutamate receptor 4 (Rattus norvegicus) (UniProt P31423); assay: Agonist activity at rat mGlu4 receptor expressed in HEK293 cells co-transfected with G-protein alpha and EAAC1 assessed as increase in intracellular inositol phosphate accumulation at 100 uM after 1 hr by scintillation counting; format: functional, cell-based
[2] = target: T1, Metabotropic glutamate receptor 8 (Rattus norvegicus, UniProt P70579); assay: Agonist activity at rat mGlu8 receptor expressed in HEK293 cells co-transfected with G-protein alpha and EAAC1 assessed as increase in intracellular inositol phosphate accumulation after 1 hr by scintillation counting; format: functional, cell-based
Outline: (§1)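 Rat receptor, chimeric G-protein alpha subunit and EAAC1 electroporated into HEK293 cells and grown 24 h in polyornithine-coated plates in glutamate/glutamine-free medium. Labelled overnight with 3H-myoinositol from 6 h post-transfection. Ambient glutamate degraded with glutamate-pyruvate transaminase, then agonist applied 30 min. Lysis 1 h in cold 0.1 M formic acid. 3H-IP isolated on Dowex and counted. IP normalised to IP plus membrane radioactivity, triplicate; mean ± SEM of n experiments.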

[3] = target: T2, Metabotropic glutamate receptor 4 (Rattus norvegicus, UniProt P31423); assay: (§2) Agonist activity at rat mGlu4 receptor expressed in HEK293 cells co-transfected with G-protein alpha and EAAC1 assessed as increase in intracellular calcium level after 1 hr by fluorescence microplate reader; format: functional, cell-based
Outline: (§3)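 HEK293 cells electroporated with rat receptor plus chimeric G-protein alpha subunit and EAAC1, grown 24 h in polyornithine-coated plates in glutamate/glutamine-free medium. Cells loaded 1 h at 37 °C with Fluo-4 AM in HBSS with 2.5 mM probenecid, washed. Agonist added after 20 s of recording. Fluorescence read at ex 485/em 525 nm over a concentration range, triplicate points. EC50 given as mean ± SEM of n experiments.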

[4] = target: T3, Metabotropic glutamate receptor 6 (Rattus norvegicus, UniProt P35349); assay: Agonist activity at rat mGlu6 receptor expressed in HEK293 cells co-transfected with G-protein alpha and EAAC1 assessed as increase in intracellular calcium level after 1 hr by fluorescence microplate reader; format: functional, cell-based; outline: as §3
[5] = target: Metabotropic glutamate receptor 2 (Rattus norvegicus) (UniProt P31421); assay: Agonist activity at rat mGlu2 receptor expressed in HEK293 cells assessed as increase in intracellular calcium level at 100 uM after 1 hr by fluorescence microplate reader; format: functional, cell-based
Outline: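 Rat mGlu2 transiently electroporated into HEK293 cells with EAAC1. Fluo-4 AM loaded 1 h at 37 °C in HBSS with 2.5 mM probenecid. Agonist applied at 100 μM after 20 s of recording, with DCG-IV 100 μM as reference. Fluorescence read at ex 485/em 525 nm.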

[6] = target: T2, Metabotropic glutamate receptor 4; assay: Agonist activity at rat mGlu4 receptor expressed in HEK293 cells co-transfected with G-protein alpha and EAAC1 assessed as increase in intracellular inositol phosphate accumulation after 1 hr by scintillation counting; format: functional, cell-based; outline: as §1
[7] = target: T1, Metabotropic glutamate receptor 8; assay: (§4) Agonist activity at rat mGlu8 receptor expressed in HEK293 cells co-transfected with G-protein alpha and EAAC1 assessed as increase in intracellular calcium level after 1 hr by fluorescence microplate reader; format: functional, cell-based; outline: as §3
[8] = target: Metabotropic glutamate receptor 5 (Rattus norvegicus) (UniProt P31424); assay: Agonist activity at rat mGlu5 receptor expressed in HEK293 cells; format: functional, cell-based
Outline: (§5)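 Receptor transiently electroporated into HEK293 cells (DMEM, 10% FCS, penicillin/streptomycin) with EAAC1 transporter, plated in 96-well plates; tested for agonist or antagonist activity coupled to PLC, read out by IP or Fluo-4 Ca2+ assays.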

[9] = target: Metabotropic glutamate receptor 2 (Rattus norvegicus, UniProt P31421); assay: Agonist activity at rat mGlu2 receptor expressed in HEK293 cells assessed as increase in intracellular calcium level after 1 hr by fluorescence microplate reader; format: functional, cell-based; outline: as §3
[10] = target: T4, Metabotropic glutamate receptor 7 (Rattus norvegicus, UniProt P35400); assay: (§6) Agonist activity at rat mGlu7 receptor expressed in HEK293 cells co-transfected with G-protein alpha and EAAC1 assessed as increase in intracellular calcium level after 1 hr by fluorescence microplate reader; format: functional, cell-based
Outline: (§7)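 Rat mGlu7 electroporated into HEK293 cells with a chimeric G-protein α subunit and EAAC1. Cells were grown 24 h on polyornithine in glutamate/glutamine-free medium, then loaded with Fluo-4 AM in HBSS with 2.5 mM probenecid for 1 h at 37 °C and washed. Agonist was added 20 s into recording, and fluorescence was read at ex 485/em 525 nm. Points were run in triplicate across a concentration series to give EC50.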

[11] = target: Metabotropic glutamate receptor 1 (Rattus norvegicus) (UniProt P23385); assay: Agonist activity at rat mGlu1 receptor expressed in HEK293 cells; format: functional, cell-based; outline: as §5
[12] = target: T3, Metabotropic glutamate receptor 6; assay: Agonist activity at rat mGlu6 receptor expressed in HEK293 cells co-transfected with G-protein alpha and EAAC1 assessed as increase in intracellular inositol phosphate accumulation after 1 hr by scintillation counting; format: functional, cell-based; outline: as §1
[13] = target: Metabotropic glutamate receptor 7 (Rattus norvegicus) (UniProt P35400); assay: (§8) Agonist activity at rat mGlu7 receptor expressed in HEK293 cells co-transfected with G-protein alpha and EAAC1 assessed as increase in intracellular inositol phosphate accumulation […] by scintillation counting; format: functional, cell-based
Outline: (§9)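 Rat mGlu7 was transiently electroporated into HEK293 cells with a chimeric Gα subunit and EAAC1 and grown in glutamate/glutamine-free medium. Cells were labelled overnight with ³H-myoinositol from 6 h post-transfection, and ambient glutamate was removed with glutamate-pyruvate transaminase. Agonist was applied for 30 min, then cells were lysed 1 h in cold 0.1 M formic acid. ³H-IP was isolated on Dowex resin and eluted with 4 M formate for scintillation counting, with IP normalised to IP plus membrane counts. Triplicate points.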

[14] = target: Metabotropic glutamate receptor 7 (Rattus norvegicus) (UniProt P35400); assay: as §6; format: functional, cell-based; outline: as §7
[15] = target: Metabotropic glutamate receptor 4 (Rattus norvegicus) (UniProt P31423); assay: Agonist activity at rat mGlu4 receptor expressed in HEK293 cells co-transfected with G-protein alpha and EAAC1 assessed as increase in intracellular inositol phosphate accumulation […] by scintillation counting in presence of DCG4; format: functional, cell-based
[16] = target: Metabotropic glutamate receptor 4 (Rattus norvegicus) (UniProt P31423); assay: as §2; format: functional, cell-based; outline: as §3
[17] = target: Metabotropic glutamate receptor 8 (Rattus norvegicus) (UniProt P70579); assay: as §4; format: functional, cell-based; outline: as §3
[18] = species on record: Rattus norvegicus; assay: Selectivity ratio of EC50 for rat mGlu8 receptor to EC50 for rat mGlu4 receptor
[19] = target: T4, Metabotropic glutamate receptor 7; assay: as §8; format: functional, cell-based; outline: as §9

Metabotropic glutamate receptor 5 (Rattus norvegicus), sequence (P31424 21-1203 limits assumed): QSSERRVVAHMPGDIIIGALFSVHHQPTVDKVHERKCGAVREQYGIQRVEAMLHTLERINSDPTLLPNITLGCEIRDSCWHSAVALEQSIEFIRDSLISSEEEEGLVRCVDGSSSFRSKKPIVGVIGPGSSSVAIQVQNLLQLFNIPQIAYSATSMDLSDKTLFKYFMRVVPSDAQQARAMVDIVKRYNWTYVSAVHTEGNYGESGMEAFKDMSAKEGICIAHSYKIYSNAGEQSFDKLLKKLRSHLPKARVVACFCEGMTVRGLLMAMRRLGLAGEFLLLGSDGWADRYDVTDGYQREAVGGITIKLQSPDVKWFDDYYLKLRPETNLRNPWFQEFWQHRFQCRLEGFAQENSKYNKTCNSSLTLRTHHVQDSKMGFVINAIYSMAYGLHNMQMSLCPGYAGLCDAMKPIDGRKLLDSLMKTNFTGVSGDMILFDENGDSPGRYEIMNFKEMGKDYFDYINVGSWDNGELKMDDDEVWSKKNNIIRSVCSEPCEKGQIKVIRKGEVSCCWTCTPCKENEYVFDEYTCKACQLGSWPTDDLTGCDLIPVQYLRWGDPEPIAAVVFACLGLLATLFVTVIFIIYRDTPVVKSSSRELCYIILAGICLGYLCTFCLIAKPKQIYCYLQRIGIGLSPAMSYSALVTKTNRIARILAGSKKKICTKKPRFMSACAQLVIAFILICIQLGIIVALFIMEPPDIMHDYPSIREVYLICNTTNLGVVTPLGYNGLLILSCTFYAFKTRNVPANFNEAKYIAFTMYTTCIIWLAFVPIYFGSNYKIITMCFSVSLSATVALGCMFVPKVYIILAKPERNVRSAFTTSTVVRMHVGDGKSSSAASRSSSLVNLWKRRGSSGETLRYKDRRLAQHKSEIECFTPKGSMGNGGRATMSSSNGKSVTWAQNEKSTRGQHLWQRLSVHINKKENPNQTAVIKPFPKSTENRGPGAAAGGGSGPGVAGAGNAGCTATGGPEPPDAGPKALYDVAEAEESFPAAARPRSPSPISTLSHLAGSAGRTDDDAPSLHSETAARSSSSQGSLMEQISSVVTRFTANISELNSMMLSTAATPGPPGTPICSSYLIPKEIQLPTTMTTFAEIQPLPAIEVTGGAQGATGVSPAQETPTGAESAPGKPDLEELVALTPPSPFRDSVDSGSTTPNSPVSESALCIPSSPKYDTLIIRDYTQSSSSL
T1 sequence (P70579 whole entry): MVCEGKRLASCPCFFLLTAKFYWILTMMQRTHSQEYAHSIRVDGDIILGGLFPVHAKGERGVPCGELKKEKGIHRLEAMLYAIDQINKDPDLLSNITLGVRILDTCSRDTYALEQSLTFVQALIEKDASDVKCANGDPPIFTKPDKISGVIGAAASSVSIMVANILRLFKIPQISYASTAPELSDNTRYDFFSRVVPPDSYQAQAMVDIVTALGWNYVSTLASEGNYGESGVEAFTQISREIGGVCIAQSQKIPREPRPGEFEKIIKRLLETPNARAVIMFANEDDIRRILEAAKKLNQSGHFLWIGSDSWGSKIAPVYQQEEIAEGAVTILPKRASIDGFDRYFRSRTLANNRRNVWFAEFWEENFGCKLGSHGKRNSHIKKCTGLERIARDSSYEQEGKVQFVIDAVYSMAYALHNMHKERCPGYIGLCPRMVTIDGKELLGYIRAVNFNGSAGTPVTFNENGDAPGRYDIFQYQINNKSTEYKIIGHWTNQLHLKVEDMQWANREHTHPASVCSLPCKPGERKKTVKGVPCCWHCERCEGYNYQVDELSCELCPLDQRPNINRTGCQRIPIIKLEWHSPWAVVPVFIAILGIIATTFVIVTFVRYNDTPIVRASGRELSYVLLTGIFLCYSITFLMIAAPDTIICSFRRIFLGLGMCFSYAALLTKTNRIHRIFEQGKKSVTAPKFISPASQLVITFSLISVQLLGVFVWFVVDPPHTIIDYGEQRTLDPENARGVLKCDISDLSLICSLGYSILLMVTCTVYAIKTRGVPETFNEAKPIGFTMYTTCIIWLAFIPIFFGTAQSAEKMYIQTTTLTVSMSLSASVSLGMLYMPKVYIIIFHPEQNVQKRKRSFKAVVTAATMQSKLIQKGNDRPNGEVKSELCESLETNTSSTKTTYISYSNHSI
Metabotropic glutamate receptor 2 (Rattus norvegicus), sequence (P31421 19-872 limits assumed): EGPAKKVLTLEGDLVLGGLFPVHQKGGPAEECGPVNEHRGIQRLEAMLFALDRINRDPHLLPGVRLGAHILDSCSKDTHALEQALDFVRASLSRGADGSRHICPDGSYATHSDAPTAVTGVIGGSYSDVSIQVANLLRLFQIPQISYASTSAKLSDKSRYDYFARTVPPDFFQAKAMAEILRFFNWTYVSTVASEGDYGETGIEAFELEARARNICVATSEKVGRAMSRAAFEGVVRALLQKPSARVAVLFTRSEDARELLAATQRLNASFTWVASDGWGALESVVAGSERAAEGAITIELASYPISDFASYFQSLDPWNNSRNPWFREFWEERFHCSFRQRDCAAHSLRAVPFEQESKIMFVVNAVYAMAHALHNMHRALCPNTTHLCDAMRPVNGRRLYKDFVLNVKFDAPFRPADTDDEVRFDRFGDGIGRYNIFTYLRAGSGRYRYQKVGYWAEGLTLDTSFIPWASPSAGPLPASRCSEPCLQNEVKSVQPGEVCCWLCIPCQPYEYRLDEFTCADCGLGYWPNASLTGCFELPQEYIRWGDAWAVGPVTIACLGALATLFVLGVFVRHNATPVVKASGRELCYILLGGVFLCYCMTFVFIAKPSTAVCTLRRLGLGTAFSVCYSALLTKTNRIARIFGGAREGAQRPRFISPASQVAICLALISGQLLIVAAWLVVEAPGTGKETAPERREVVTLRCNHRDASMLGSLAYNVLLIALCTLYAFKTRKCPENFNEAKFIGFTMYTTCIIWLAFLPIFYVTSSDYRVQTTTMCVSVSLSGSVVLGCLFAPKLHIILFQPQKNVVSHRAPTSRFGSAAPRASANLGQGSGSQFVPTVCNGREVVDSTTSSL
Metabotropic glutamate receptor 2, sequence (P31421 whole entry): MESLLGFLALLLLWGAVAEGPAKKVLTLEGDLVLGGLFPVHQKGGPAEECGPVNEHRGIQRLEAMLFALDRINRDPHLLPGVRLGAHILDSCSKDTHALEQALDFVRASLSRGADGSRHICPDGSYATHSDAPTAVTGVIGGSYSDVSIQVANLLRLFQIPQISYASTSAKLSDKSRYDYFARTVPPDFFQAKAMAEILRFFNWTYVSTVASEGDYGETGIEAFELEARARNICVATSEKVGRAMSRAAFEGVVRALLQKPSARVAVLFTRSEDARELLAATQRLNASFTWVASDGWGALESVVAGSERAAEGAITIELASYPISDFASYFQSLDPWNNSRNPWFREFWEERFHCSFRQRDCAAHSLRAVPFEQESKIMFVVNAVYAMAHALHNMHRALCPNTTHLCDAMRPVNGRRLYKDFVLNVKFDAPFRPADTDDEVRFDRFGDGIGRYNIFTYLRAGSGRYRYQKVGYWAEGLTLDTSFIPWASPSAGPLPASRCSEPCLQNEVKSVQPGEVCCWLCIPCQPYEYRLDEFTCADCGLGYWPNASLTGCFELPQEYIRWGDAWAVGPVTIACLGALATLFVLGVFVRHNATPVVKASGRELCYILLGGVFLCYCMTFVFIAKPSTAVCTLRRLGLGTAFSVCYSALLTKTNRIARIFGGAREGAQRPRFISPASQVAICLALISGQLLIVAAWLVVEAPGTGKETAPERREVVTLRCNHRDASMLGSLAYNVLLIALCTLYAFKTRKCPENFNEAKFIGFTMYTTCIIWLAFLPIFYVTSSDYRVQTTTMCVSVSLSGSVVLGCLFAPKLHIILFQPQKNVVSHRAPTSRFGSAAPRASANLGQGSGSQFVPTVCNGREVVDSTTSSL
Metabotropic glutamate receptor 7 (Rattus norvegicus), sequence (P35400 whole entry): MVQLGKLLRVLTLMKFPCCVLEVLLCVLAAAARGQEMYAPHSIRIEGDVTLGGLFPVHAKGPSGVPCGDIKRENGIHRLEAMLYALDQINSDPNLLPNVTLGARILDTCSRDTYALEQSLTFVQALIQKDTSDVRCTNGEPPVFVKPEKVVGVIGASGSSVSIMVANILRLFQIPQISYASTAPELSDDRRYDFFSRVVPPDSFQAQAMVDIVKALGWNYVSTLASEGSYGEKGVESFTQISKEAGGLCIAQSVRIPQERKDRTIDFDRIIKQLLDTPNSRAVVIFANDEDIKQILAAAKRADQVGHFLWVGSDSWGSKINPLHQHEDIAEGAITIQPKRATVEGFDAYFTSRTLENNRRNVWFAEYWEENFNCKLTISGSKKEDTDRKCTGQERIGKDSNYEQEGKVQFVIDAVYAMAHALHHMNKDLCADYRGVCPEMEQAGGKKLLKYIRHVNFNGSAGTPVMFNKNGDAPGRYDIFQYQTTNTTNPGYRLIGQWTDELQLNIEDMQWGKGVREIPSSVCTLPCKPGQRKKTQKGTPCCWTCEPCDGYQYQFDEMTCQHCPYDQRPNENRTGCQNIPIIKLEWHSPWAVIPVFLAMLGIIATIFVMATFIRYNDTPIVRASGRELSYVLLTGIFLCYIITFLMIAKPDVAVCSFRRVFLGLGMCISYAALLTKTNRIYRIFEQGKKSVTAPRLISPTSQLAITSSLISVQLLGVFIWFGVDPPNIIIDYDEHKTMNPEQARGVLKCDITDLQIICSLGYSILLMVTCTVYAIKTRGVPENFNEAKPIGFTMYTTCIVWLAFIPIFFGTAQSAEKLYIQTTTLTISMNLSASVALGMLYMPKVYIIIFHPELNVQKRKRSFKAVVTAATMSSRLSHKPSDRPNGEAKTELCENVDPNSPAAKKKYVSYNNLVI
T4 sequence (P35400 whole entry): as above
Metabotropic glutamate receptor 8 (Rattus norvegicus), sequence (P70579 whole entry): as the sequence (P70579 whole entry) above

Row | Compound | EC50 [2] [µM] | EC50 [3] [µM] | EC50 [6] [µM] | EC50 [7] [µM] | EC50 [12] [µM] | further results
1 | NC(CCP(=O)(O)CCCCC(=O)O)C(=O)O (centres undefined) |  |  |  |  |  | Activity [1]: inactive
2 | N[C@@H](CCP(=O)(O)/C=C/C(=O)O)C(=O)O | 7.2 | 1 | 3 | 5.1 |  | EC50 [4]: 1.1 µM; Activity [5]: Active; Activity [8]: inactive; EC50 [9]: 6.7 µM; EC50 [10]: 43 µM; Activity [11]: inactive
3 | N[C@@H](CCP(=O)(O)CCC(=O)O)C(=O)O | 7.8 | 6.15 |  | 6.6 | 31 | EC50 [4]: 6.7 µM; Activity [8]: inactive; EC50 [10]: 89 µM; Activity [11]: inactive
4 | N[C@H](CCP(=O)(O)CCC(=O)O)C(=O)O | 58 |  | 17 |  | 99 | 
5 | N[C@@H](CCP(=O)(O)CC(=O)O)C(=O)O | 0.91 | 7.4 | 2.4 | 2.7 | 131 | EC50 [4]: > 100 µM; Activity [5]: Active; Activity [13]: inactive; Activity [8]: inactive; EC50 [9]: 57 µM; Activity [14]: inactive; Activity [11]: inactive
6 | N[C@@H](CCP(=O)(O)C(CC(=O)O)C(F)(F)F)C(=O)O (some centres undefined) |  |  | 26 |  |  | 
7 | N[C@@H](CCP(=O)(O)C(O)C(=O)O)C(=O)O (some centres undefined) |  | 7.2 |  | 2.9 |  | 
8 | CC(CP(=O)(O)CC[C@H](N)C(=O)O)C(=O)O (some centres undefined) | 53 |  | 12.1 |  |  | 
9 | NC(CCP(=O)(O)CCC(=O)O)C(=O)O (racemic) | 20 |  | 7.1 |  | 32 | Activity [15]: Dose-dependent effect; Activity [5]: Active; EC50 [9]: 52 µM
10 | NC(CP(=O)(O)CCC(=O)O)C(=O)O (centres undefined) |  |  |  |  |  | Activity [1]: inactive
11 | N[C@@H](CCCP(=O)(O)CCC(=O)O)C(=O)O |  |  |  |  |  | Activity [16]: inactive; Activity [17]: inactive
12 | NC(CCP(=O)(O)C(CC(=O)O)C(=O)O)C(=O)O (centres undefined) |  |  | 47 |  | 113 | 
13 | N[C@@H](CCP(=O)(O)C(CC(=O)O)CP(=O)(O)O)C(=O)O (some centres undefined) |  |  |  |  |  | Activity [1]: 33%
14 | N[C@@H](CCP(=O)(O)CC(CCO)C(=O)O)C(=O)O (some centres undefined) |  | 20 |  | 76 |  | 
15 | N[C@@H](CCP(=O)(O)CC(Cl)C(=O)O)C(=O)O (some centres undefined) | 8.1 | 1 | 3.8 | 8.3 |  | EC50 [4]: 8.9 µM; Activity [5]: Active; Ratio EC50 [18]: 8; Activity [8]: inactive; EC50 [9]: 49 µM; EC50 [10]: > 100 µM; Activity [11]: inactive
16 | N[C@@H](CCP(=O)(O)C(CC(=O)O)CC(=O)O)C(=O)O |  |  | 114 |  |  | 
17 | N[C@@H](CCP(=O)(O)CCP(=O)(O)O)C(=O)O | 48 |  | 88 |  |  | 
18 | C/C(=C\C(=O)O)C(O)P(=O)(O)CC[C@H](N)C(=O)O (some centres undefined) |  |  |  |  |  | Activity [1]: inactive
19 | N[C@@H](CCP(=O)(O)CCCC(=O)O)C(=O)O | 19 | 8.5 | 11.4 | 18 | > 100 | EC50 [4]: 44 µM; Activity [5]: inactive; Activity [8]: inactive; Activity [14]: inactive; Activity [11]: inactive
20 | N[C@@H](CCP(=O)(O)CC1CCOC1=O)C(=O)O (some centres undefined) |  | 123 |  | > 100 |  | 
21 | N[C@@H](CCP(=O)(O)O)C(=O)O | 0.24 | 0.13 | 0.096 | 0.3 | 3.3 | EC50 [4]: 1 µM; EC50 [19]: 306 µM; EC50 [10]: 249 µM
22 | N[C@@H](CCP(=O)(O)C1COC(=O)C1)C(=O)O (some centres undefined) |  | 141 |  | > 100 |  | 
23 | N[C@@H](CCC[PH](=O)O)C(=O)O |  | 209 |  | 73 |  | 
24 | N[C@H](C(=O)O)C1[C@@H](C(=O)O)[C@@H]1C(=O)O (some centres undefined) |  |  |  |  |  | EC50 [9]: 0.045 µM
25 | N[C@@H](CCP(=O)(O)C(O)C1CC1C(=O)O)C(=O)O (single isomer, unassigned) | 91 |  | 18 |  |  | 
26 | N[C@@]1(C(=O)O)C[C@H](C(=O)O)[C@H](C(=O)O)C1 | 5.1 |  | 1.74 |  | 10.6 | EC50 [19]: 280 µM
27 | N[C@@H](CCP(=O)(O)CC(CC(=O)O)C(=O)O)C(=O)O (some centres undefined) | 38 | 2.4 | 4.6 | 3.5 | 115 | EC50 [4]: 42 µM; Activity [5]: inactive; Activity [8]: inactive; Activity [14]: inactive; Activity [11]: inactive
